Experimental data: ChEMBL document CHEMBL4118104, “Design, Synthesis, and Evaluation of Orally Bioavailable Quinoline-Indole Derivatives as Innovative Multitarget-Directed Ligands: Promotion of Cell Proliferation in the Adult Murine Hippocampus for the Treatment of Alzheimer's Disease” (J Med Chem, 2018)

Columns and labels:
[1] = Half life in Sprague-Dawley rat liver microsomes at 100 uM up to 180 mins by HPLC-UV analysis; settings: liver microsomes
Mus musculus [2] = assay: Toxicity in C57BL/6 mouse assessed as effect on water intake at 677 to 2000 mg/kg, ig measured continuously during first 4 hrs, intermittently for following 24 hrs and occasionally thereafter for 14 consecutive days; format: organism-based; settings: in vivo, po
Mus musculus [3] = assay: Toxicity in C57BL/6 mouse assessed as macroscopic abnormalities of stomach at 677 to 2000 mg/kg, ig after 14 consecutive days; format: organism-based; settings: in vivo, po
Mus musculus [4] = assay: Toxicity in C57BL/6 mouse assessed as macroscopic abnormalities of intestine at 677 to 2000 mg/kg, ig after 14 consecutive days; format: organism-based; settings: in vivo, po
Mus musculus [5] = assay: Toxicity in C57BL/6 mouse assessed as histological abnormalities of heart at 2000 mg/kg, ig after 14 consecutive days by hematoxylin/eosin dye-based microscopic analysis; format: organism-based; settings: in vivo, po
Outline: (§1)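 Adult C57BL/6 mice, 12 weeks old, single intragastric doses of 0, 677, 1333 or 2000 mg/kg (n = 6 per dose, 3 male/3 female); behaviour and mortality observed over 14 days; liver, heart, lung and brain examined by HE staining at 2000 mg/kg.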

Mus musculus [6] = assay: Toxicity in C57BL/6 mouse assessed as histological abnormalities of lung at 2000 mg/kg, ig after 14 consecutive days by hematoxylin/eosin dye-based microscopic analysis; format: organism-based; settings: in vivo, po, 336 h; outline: as §1
Mus musculus [7] = assay: Toxicity in C57BL/6 mouse assessed as macroscopic abnormalities of kidney at 677 to 2000 mg/kg, ig after 14 consecutive days; format: organism-based; settings: in vivo, po
Mus musculus [8] = assay: Induction of cell proliferation in C57BL/6 mouse hippocampal neurons in CA1 region assessed as BrdU-incorporation at 0.5 uL/hr, icv for 7 days by immunohistochemical analysis (reference value: 3.2%); format: functional
Mus musculus [9] = assay: Induction of cell proliferation in C57BL/6 mouse hippocampal neurons in CA1 region assessed as BrdU-incorporation at 30 mg/kg, po administered via gavage for 7 days by immunohistochemical analysis (reference value: 2.3%); format: functional
Outline: (§2)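 C57BL/6 mice, 12 weeks old, n = 6, individually housed beforehand without wheels. Compound gavaged 30 mg/kg/day for 7 days with daily IP BrdU 50 mg/kg; BrdU+ cells counted by immunohistochemistry per hippocampal volume; two-way ANOVA.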

Mus musculus [10] = assay: Induction of cell proliferation in C57BL/6 mouse hippocampal neurons in CA3 region assessed as BrdU-incorporation at 30 mg/kg, po administered via gavage for 7 days by immunohistochemical analysis (reference value: 1.5%); format: functional; outline: as §2
Mus musculus [11] = assay: Toxicity in double APP/PS1 transgenic Alzheimer's disease mouse model assessed as emesis-like behavior at 30 mg/kg/day, po for 80 days; format: organism-based; settings: in vivo, 1920 h
Outline: (§3)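 APP/PS1 double-transgenic mice, six months old, dosed by intragastric infusion at 30 mg/kg/day in 0.5% CMC-Na for 80 consecutive days (n = 10). Vehicle mice and wild-type C57BL/6 mice received blank 0.5% CMC-Na. Body weight tracked daily; diarrhoea, emesis-like behaviour and mortality monitored. At sacrifice, brain, subcutaneous layer, stomach, intestines, heart, lung, liver, spleen, kidneys and other organs examined for expansion or carcinogenicity.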

Mus musculus [12] = assay: Toxicity in double APP/PS1 transgenic Alzheimer's disease mouse model assessed as increase in mortality at 30 mg/kg/day, po for 80 days; format: organism-based; settings: in vivo, 1920 h; outline: as §3
Mus musculus [13] = assay: Toxicity in double APP/PS1 transgenic Alzheimer's disease mouse model assessed as swimming speed at 30 mg/kg/day, po for 80 days by Morris water maze test (reference value: 17.8 +/- 2.5 cm/sec); format: organism-based; settings: in vivo, 1920 h
Mus musculus [14] = assay: Cognition enhancement activity in double APP/PS1 transgenic Alzheimer's disease mouse model assessed as time spent in correct quadrant at 30 mg/kg/day, po for 80 days by Morris water maze test (reference value: 20.6 +/- 4.4 sec); format: functional
Outline: (§4)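 APP/PS1 mice, six months old, gavaged 30 mg/kg/day in 0.5% CMC-Na for 80 days. Probe trial was a single 90 s free swim with the platform absent; effective region is twice the platform diameter. n = 10, mean ± SD, two-way ANOVA.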

Mus musculus [15] = assay: Cognition enhancement activity in double APP/PS1 transgenic Alzheimer's disease mouse model assessed as swimming path length in effective region at 30 mg/kg/day, po for 80 days by Morris water maze test (reference value: 44.2 +/- 4.9 cm); format: functional; outline: as §4
Mus musculus [16] = assay: Toxicity in double APP/PS1 transgenic Alzheimer's disease mouse model assessed as carcinogenicity in subcutaneous layer at 30 mg/kg/day, po for 80 days; format: organism-based; settings: in vivo, 1920 h; outline: as §3
Mus musculus [17] = assay: Toxicity in double APP/PS1 transgenic Alzheimer's disease mouse model assessed as carcinogenicity in heart at 30 mg/kg/day, po for 80 days; format: organism-based; settings: in vivo, 1920 h; outline: as §3
Mus musculus [18] = assay: Toxicity in double APP/PS1 transgenic Alzheimer's disease mouse model assessed as carcinogenicity in spleen at 30 mg/kg/day, po for 80 days; format: organism-based; settings: in vivo, 1920 h; outline: as §3
Mus musculus [19] = assay: Toxicity in double APP/PS1 transgenic Alzheimer's disease mouse model assessed as carcinogenicity in kidneys at 30 mg/kg/day, po for 80 days; format: organism-based; settings: in vivo, 1920 h; outline: as §3
Mus musculus [20] = assay: Toxicity in C57BL/6 mouse assessed as macroscopic abnormalities of heart at 677 to 2000 mg/kg, ig after 14 consecutive days; format: organism-based; settings: in vivo, po
Mus musculus [21] = assay: Toxicity in C57BL/6 mouse assessed as macroscopic abnormalities of lung at 677 to 2000 mg/kg, ig after 14 consecutive days; format: organism-based; settings: in vivo, po, 336 h
Mus musculus [22] = assay: Toxicity in C57BL/6 mouse assessed as macroscopic abnormalities of liver at 677 to 2000 mg/kg, ig after 14 consecutive days; format: organism-based; settings: in vivo, po
[23] = Half life in Sprague-Dawley rat at 5 mg/kg, iv administered as single dose by LC-MS/MS analysis; format: ADME, organism-based; settings: in vivo
Outline: (§5)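 SD rats given 5 mg/kg intravenously, n = 3; pharmacokinetic parameters derived from plasma concentrations.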

[24] = AUC (0 to infinity) in Sprague-Dawley rat at 5 mg/kg, iv administered as single dose by LC-MS/MS analysis; format: ADME, organism-based; design: dose 5 mg/kg, time infinity, route intravenous; settings: in vivo; outline: as §5
[25] = Clearance in Sprague-Dawley rat at 5 mg/kg, iv administered as single dose by LC-MS/MS analysis; format: ADME, organism-based; settings: in vivo; outline: as §5
[26] = MRT (0 to infinity) in Sprague-Dawley rat at 5 mg/kg, iv administered as single dose by LC-MS/MS analysis; format: ADME, organism-based; settings: in vivo
[27] = Cmax in Sprague-Dawley rat at 30 mg/kg, po by LC-MS/MS analysis; format: ADME, organism-based; design: dose 30 mg/kg, route oral; settings: in vivo
Outline: (§6)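 SD rats, single oral gavage 30 mg/kg, n = 3; plasma and brain drug levels taken 1 h after dosing, measured by LC-MS/MS.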

[28] = AUC (0 to infinity) in Sprague-Dawley rat at 30 mg/kg, po by LC-MS/MS analysis; format: ADME, organism-based; design: dose 30 mg/kg, time infinity, route oral; settings: in vivo
[29] = MRT (0 to infinity) in Sprague-Dawley rat at 30 mg/kg, po by LC-MS/MS analysis; format: ADME, organism-based; settings: in vivo
Outline: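 SD rats given a single oral gavage dose of 30 mg/kg, n = 3; plasma levels by LC-MS/MS; bioavailability computed against the 5 mg/kg intravenous arm.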

[30] = Drug uptake in Sprague-Dawley rat brain at 30 mg/kg, po after 1 hr by LC-MS/MS analysis; format: ADME, organism-based; settings: read-out: Drug uptake; outline: as §6

With Cl.Oc1c(Cl)cc(Cl)c2ccc(-c3cc4cc5c(cc4[nH]3)OCO5)nc12 the half-life at 3 h, 100 µM [1] was 6.49 h, the Activity (Mus musculus [2]) was “Non-Toxic” and the Activity (Mus musculus [3]) was “Non-Toxic”. For the same molecule, the Activity (Mus musculus [4]) was “Non-Toxic”, the Activity (Mus musculus [5]) was “Non-Toxic” and the Activity (Mus musculus [6]) was “Non-Toxic”. For the same molecule, the Activity (Mus musculus [7]) was “Non-Toxic”, the Activity (Mus musculus [8]) was 49.8% and the Activity (Mus musculus [9]) was 14.6%. For the same molecule, the Activity (Mus musculus [10]) was 17.1%, the Activity (Mus musculus [11]) was “Non-Toxic” and the Activity (Mus musculus [12]) was “Non-Toxic”. It also gave an Activity (Mus musculus [13]) of 19 cm/s, a Time (Mus musculus [14]) of 24 s and an Activity (Mus musculus [15]) of 65.5 cm. For the same molecule, the Activity (Mus musculus [16]) was “Non-Toxic”, the Activity (Mus musculus [17]) was “Non-Toxic” and the Activity (Mus musculus [18]) was “Non-Toxic”. For the same molecule, the Activity (Mus musculus [19]) was “Non-Toxic”, the Activity (Mus musculus [20]) was “Non-Toxic” and the Activity (Mus musculus [21]) was “Non-Toxic”. The Activity (Mus musculus [22]) was “Non-Toxic”.

In the case of Cl.Oc1ccc2[nH]c(-c3ccc4c(Cl)cc(Cl)c(O)c4n3)cc2c1, the half-life at 3 h, 100 µM [1] is reported as 1.95 h, the Activity (Mus musculus [2]) is reported as “Non-Toxic” and the Activity (Mus musculus [3]) is reported as “Non-Toxic”. The Activity (Mus musculus [4]) was “Non-Toxic”, the Activity (Mus musculus [5]) was “Non-Toxic” and the Activity (Mus musculus [6]) was “Non-Toxic”. For the same molecule, the Activity (Mus musculus [7]) was “Non-Toxic”, the Activity (Mus musculus [8]) was 50.1% and the Activity (Mus musculus [9]) was 21.1%. For the same molecule, the Activity (Mus musculus [10]) was 23.9%, the half-life [23] was 0.93 h and the AUC(0-inf) [24] was 2120 ng·h/mL. The clearance [25] was 39.3 mL/min/kg, the MRT inf [26] was 0.41 h and the Cmax [27] was 1000 ng/mL. The AUC(0-inf) [28] was 1790 ng·h/mL, the MRT inf [29] was 4.88 h and the concentration at 1 h [30] was 579 ng/g. For the same molecule, the Activity (Mus musculus [11]) was “Non-Toxic”, the Activity (Mus musculus [12]) was “Non-Toxic” and the Activity (Mus musculus [13]) was 18.9 cm/s. For the same molecule, the Time (Mus musculus [14]) was 27.4 s, the Activity (Mus musculus [15]) was 71.3 cm and the Activity (Mus musculus [16]) was “Non-Toxic”. The Activity (Mus musculus [17]) was “Non-Toxic”, the Activity (Mus musculus [18]) was “Non-Toxic” and the Activity (Mus musculus [19]) was “Non-Toxic”. The Activity (Mus musculus [20]) was “Non-Toxic”, the Activity (Mus musculus [21]) was “Non-Toxic” and the Activity (Mus musculus [22]) was “Non-Toxic”.
